Source: ChEMBL document CHEMBL2029240 (ACS Med Chem Lett, 2011)
Active and inactive are the calls of the source. The calls are words filed in the database; no cut-off is given here.

Experiments:
[1] = molecular target: T1, C-C chemokine receptor type 2 (Homo sapiens, UniProt P41597)
[2] = molecular target: T1, C-C chemokine receptor type 2; experiment: Antagonist activity at CCR2 receptor in human whole blood assessed as inhibition of alexa-tagged MCP-induced effect 30 mins by flow cytometry; type: functional, tissue-based
[3] = molecular target: T2, Voltage-gated inwardly rectifying potassium channel KCNH2 (Homo sapiens, UniProt Q12809); experiment: Displacement of [3H]dofetilide from human ERG
Rattus norvegicus [4] = experiment: Half life in rat at 2 mg/kg, iv; type: ADME, organism-based; design: dose 2 mg/kg, route intravenous; details: in vivo
Method in brief: (§1)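 Rats were dosed iv at 2 mg/kg and orally at 10 mg/kg. Plasma PK parameters derived: CL (L/h/kg), Vss (L/kg), t1/2 (h), Cmax (nM), Tmax (h), AUC (nM h) and oral F%.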

Rattus norvegicus [5] = experiment: Clearance in rat at 2 mg/kg, iv; type: ADME, organism-based; design: dose 2 mg/kg, route intravenous; details: in vivo
Method in brief: as §1

hERG (KCNH2) = hERG (KCNH2) (Homo sapiens, UniProt Q12809); experiment: Inhibition of human ERG at 10 uM by patch clamp assay
[6] = molecular target: T3, C-C chemokine receptor type 2 (Mus musculus, UniProt P51683); experiment: Binding affinity to mouse CCR2
Method in brief: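 Mouse CCR2 binding assay, with affinity reported as IC50.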

[7] = Oral bioavailability in dog at 10 mg/kg; type: ADME, organism-based, Canis lupus familiaris; details: in vivo
[8] = Half life in dog at 2 mg/kg, iv; type: ADME, organism-based, Canis lupus familiaris; design: dose 2 mg/kg, route intravenous; details: in vivo
[9] = molecular target: T4, C-X-C chemokine receptor type 5 (Homo sapiens) (UniProt P32302); experiment: Inhibition of CXCR5 at 1 uM
T4 sequence (whole entry): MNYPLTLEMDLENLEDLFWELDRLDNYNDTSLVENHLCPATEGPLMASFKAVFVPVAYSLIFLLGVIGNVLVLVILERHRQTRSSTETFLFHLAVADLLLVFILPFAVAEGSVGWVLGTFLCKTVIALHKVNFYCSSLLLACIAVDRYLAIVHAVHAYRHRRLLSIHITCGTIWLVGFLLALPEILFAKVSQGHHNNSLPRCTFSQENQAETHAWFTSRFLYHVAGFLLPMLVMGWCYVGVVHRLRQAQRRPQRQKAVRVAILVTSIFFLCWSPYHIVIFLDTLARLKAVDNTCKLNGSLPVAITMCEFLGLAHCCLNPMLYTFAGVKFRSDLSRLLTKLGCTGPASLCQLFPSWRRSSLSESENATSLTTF
Method in brief: (§2)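 Single-concentration screen at 1 μM against a broad panel of more than 50 targets (ion channels, transporters, chemokine receptors, other GPCRs), scored for significant inhibition.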

[10] = Half life in rat at 10 mg/kg, po; type: ADME, organism-based; design: dose 10 mg/kg, route oral; details: in vivo
Method in brief: as §1

[11] = Tmax in rat at 10 mg/kg, po; type: ADME, organism-based; design: dose 10 mg/kg, route oral; details: in vivo
Method in brief: as §1

Cytochrome P450 2D6 = Cytochrome P450 2D6 (Homo sapiens, UniProt P10635); experiment: Inhibition of CYP2D6; type: ADME
[12] = AUC in dog at 10 mg/kg, po; type: ADME, organism-based, Canis lupus familiaris; design: dose 10 mg/kg, route oral; details: plasma
[13] = Drug metabolism in human S9 fraction assessed as glutathione adduct formation in the presence of NADPH; type: ADME, subcellular
Method in brief: (§3)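 Test agent incubated with human liver S9 fraction plus glutathione as cofactor, run both with and without NADPH. Read-out was detection of glutathione adducts.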

[14] = Permeability across human Caco2 cells; type: ADME, cell-based; details: Caco-2, read-out: permeability
[15] = Half life in human liver microsomes; type: ADME, Microsome
[16] = molecular target: T5, C-C chemokine receptor type 1 (Homo sapiens) (UniProt P32246); experiment: Inhibition of CCR1 at 1 uM
T5 sequence (whole entry): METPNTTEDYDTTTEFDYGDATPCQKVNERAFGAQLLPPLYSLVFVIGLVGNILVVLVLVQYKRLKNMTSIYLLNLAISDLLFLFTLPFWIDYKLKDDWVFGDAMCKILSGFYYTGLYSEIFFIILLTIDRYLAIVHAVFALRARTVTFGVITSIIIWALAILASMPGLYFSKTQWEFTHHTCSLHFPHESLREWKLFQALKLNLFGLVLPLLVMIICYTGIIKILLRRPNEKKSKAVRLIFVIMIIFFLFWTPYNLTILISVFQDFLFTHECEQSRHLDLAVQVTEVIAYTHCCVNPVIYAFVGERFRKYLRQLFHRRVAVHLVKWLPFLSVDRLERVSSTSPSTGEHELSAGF
Method in brief: as §2

[17] = molecular target: T2, Voltage-gated inwardly rectifying potassium channel KCNH2; experiment: Inhibition of human ERG by patch clamp assay
Cytochrome P450 2C9 = Cytochrome P450 2C9 (Homo sapiens, UniProt P11712); experiment: Inhibition of CYP2C9; type: ADME
[18] = Half life in dog at 10 mg/kg, po; type: ADME, organism-based, Canis lupus familiaris; design: dose 10 mg/kg, route oral; details: in vivo
[19] = Clearance in dog at 2 mg/kg, iv; type: ADME, organism-based, Canis lupus familiaris; design: dose 2 mg/kg, route intravenous; details: in vivo
[20] = molecular target: T6, C-X-C chemokine receptor type 3 (Homo sapiens) (UniProt P49682); experiment: Inhibition of CXCR3 at 1 uM
T6 sequence (whole entry): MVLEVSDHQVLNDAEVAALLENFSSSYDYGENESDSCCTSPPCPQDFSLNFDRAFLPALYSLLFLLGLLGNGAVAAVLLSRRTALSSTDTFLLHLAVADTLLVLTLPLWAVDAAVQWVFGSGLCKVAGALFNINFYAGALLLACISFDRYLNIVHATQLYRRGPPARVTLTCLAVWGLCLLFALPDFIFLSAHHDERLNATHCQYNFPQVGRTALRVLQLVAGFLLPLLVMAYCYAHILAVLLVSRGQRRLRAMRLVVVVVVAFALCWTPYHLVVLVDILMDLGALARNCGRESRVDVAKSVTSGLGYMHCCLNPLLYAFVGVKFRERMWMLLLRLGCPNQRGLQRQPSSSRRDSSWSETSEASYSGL
Method in brief: as §2

Cytochrome P450 2C19 = Cytochrome P450 2C19 (Homo sapiens, UniProt P33261); experiment: Inhibition of CYP2C19; type: ADME
[21] = Cmax in dog at 10 mg/kg, po; type: ADME, organism-based, Canis lupus familiaris; design: dose 10 mg/kg, route oral; details: in vivo
[22] = Tmax in dog at 10 mg/kg, po; type: ADME, organism-based, Canis lupus familiaris; design: dose 10 mg/kg, route oral; details: in vivo
[23] = molecular target: C-C chemokine receptor type 5 (Homo sapiens) (UniProt P51681); experiment: Inhibition of CCR5 at 1 uM
Method in brief: as §2

[24] = molecular target: T7, C-C chemokine receptor type 3 (Homo sapiens) (UniProt P51677); experiment: Inhibition of CCR3 at 1 uM
T7 sequence (whole entry): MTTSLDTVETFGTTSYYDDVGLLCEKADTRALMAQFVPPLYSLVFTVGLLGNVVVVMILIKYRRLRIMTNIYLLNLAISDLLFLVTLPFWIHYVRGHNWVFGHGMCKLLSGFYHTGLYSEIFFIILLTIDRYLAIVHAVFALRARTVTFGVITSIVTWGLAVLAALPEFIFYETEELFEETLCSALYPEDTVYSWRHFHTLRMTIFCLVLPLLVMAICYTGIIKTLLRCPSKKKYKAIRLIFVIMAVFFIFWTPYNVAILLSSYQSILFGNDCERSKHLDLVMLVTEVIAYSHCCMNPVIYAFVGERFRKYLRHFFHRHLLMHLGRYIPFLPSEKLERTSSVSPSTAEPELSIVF
Method in brief: as §2

[25] = molecular target: T8, C-C chemokine receptor type 2 (Rattus norvegicus, UniProt O55193); experiment: Antagonist activity at rat CCR2; type: functional
T8 sequence (O55193 whole entry): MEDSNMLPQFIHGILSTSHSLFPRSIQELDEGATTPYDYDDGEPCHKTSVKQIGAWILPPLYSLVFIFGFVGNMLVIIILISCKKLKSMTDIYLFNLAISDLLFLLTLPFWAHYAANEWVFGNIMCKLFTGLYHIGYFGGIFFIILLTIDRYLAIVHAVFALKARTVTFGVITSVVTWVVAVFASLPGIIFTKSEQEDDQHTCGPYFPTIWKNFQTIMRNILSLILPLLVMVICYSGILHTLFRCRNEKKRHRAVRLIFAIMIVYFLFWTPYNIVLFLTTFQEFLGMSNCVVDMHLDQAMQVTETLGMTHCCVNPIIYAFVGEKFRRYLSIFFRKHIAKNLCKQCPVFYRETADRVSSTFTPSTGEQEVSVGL

Cytochrome P450 1A2 = molecular target: T9, Cytochrome P450 1A2 (Homo sapiens, UniProt P05177); experiment: Inhibition of CYP1A2; type: ADME
T9 sequence (P05177 whole entry): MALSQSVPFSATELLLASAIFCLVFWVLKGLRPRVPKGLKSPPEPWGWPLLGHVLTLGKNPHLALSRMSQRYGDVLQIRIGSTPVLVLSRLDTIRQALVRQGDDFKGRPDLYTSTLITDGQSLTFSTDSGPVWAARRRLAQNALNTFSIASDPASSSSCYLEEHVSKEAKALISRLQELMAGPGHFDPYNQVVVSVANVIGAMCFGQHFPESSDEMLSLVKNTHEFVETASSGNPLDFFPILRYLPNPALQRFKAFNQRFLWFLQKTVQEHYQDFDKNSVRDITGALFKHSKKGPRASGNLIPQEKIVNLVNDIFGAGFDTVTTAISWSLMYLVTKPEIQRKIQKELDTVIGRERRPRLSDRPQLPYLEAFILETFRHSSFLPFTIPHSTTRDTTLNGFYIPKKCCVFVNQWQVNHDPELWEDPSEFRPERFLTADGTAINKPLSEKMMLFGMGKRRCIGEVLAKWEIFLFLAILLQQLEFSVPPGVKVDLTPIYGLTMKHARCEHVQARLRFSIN

[26] = Drug metabolism in human S9 fraction assessed as glutathione adduct formation in the absence of NADPH; type: ADME, subcellular
Method in brief: as §3

[27] = Volume of distribution at steady state in dog at 2 mg/kg, iv; type: ADME, organism-based, Canis lupus familiaris; design: dose 2 mg/kg, route intravenous; details: in vivo, read-out: Vdss
[28] = Induction of Cytochrome P450 up to 30 uM; type: ADME
Rattus norvegicus [29] = experiment: AUC in rat at 10 mg/kg, po; type: ADME, organism-based, Plasma; design: dose 10 mg/kg, route oral; details: in vivo
Method in brief: as §1

[30] = molecular target: T8, C-C chemokine receptor type 2; experiment: Binding affinity to rat CCR2
[31] = molecular target: T3, C-C chemokine receptor type 2; experiment: Antagonist activity at mouse CCR2; type: functional
Method in brief: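 Read-out was antagonism of CCR2-mediated chemotaxis in a mouse chemotaxis assay, with activity reported as IC50.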

Rattus norvegicus [32] = experiment: Oral bioavailability in rat at 10 mg/kg; type: ADME, organism-based; details: in vivo
Method in brief: as §1

[33] = Fraction unbound in human serum; type: ADME, cell-free
[34] = Cmax in rat at 10 mg/kg, po; type: ADME, organism-based; design: dose 10 mg/kg, route oral; details: in vivo
Method in brief: as §1

T1 sequence (P41597 whole entry): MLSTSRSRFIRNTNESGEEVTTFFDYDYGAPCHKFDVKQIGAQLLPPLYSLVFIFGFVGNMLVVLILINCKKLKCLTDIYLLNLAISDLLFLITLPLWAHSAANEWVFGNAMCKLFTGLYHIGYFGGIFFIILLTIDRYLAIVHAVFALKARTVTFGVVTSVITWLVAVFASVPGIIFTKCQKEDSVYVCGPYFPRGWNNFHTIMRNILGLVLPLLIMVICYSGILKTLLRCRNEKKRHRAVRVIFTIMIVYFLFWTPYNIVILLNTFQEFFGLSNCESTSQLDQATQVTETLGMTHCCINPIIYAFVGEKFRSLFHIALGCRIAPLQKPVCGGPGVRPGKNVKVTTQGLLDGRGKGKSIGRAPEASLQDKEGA
T2 sequence (Q12809 whole entry): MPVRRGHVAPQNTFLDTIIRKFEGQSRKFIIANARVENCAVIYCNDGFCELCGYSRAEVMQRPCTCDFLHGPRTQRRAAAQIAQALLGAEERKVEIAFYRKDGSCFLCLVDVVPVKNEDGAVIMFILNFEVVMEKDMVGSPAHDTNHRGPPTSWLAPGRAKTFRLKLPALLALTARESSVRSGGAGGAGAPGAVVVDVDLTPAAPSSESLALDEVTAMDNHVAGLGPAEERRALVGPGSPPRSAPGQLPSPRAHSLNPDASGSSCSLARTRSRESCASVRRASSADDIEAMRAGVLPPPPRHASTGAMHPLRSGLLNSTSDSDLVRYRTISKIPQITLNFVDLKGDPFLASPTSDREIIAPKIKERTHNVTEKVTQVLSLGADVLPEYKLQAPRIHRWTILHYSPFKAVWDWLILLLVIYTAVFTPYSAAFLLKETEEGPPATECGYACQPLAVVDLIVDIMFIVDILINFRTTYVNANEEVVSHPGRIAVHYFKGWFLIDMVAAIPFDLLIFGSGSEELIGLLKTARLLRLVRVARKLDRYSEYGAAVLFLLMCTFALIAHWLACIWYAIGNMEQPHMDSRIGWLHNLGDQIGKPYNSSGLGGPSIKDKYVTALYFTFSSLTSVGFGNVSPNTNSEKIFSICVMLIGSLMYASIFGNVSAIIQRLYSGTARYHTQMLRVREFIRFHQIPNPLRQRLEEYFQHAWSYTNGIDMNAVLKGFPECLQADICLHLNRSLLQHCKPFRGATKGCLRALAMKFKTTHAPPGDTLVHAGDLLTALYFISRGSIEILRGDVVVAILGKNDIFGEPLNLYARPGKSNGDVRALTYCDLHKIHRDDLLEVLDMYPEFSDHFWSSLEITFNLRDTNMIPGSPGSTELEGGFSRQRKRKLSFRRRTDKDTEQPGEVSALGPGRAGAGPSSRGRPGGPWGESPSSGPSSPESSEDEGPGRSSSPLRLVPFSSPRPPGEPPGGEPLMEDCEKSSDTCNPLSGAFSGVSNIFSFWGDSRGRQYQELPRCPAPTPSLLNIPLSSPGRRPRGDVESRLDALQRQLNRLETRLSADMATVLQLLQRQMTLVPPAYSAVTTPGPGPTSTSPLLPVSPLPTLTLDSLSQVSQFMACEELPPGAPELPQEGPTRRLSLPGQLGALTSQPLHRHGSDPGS
T3 sequence (P51683 whole entry): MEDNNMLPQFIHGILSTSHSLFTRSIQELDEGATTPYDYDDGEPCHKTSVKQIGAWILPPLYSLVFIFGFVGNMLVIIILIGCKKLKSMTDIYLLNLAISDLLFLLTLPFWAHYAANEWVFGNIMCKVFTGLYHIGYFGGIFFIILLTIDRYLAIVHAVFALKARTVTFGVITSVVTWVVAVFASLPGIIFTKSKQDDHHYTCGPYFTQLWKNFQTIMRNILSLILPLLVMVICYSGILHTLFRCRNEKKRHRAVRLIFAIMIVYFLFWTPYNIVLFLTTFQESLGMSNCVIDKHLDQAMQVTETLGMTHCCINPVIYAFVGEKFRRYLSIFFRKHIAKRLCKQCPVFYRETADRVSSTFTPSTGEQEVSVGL
Sequence of C-C chemokine receptor type 5 (Homo sapiens) (P51681 whole entry, looked up): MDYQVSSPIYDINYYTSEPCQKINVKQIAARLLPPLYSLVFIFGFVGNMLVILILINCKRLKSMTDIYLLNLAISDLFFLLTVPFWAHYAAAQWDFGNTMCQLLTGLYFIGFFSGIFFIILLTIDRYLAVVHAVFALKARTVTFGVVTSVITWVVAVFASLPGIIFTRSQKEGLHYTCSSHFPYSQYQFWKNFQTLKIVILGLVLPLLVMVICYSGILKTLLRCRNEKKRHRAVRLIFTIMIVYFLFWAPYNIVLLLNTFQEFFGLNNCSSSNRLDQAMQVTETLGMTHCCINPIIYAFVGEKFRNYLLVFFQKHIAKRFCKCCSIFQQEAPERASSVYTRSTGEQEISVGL
Sequence of Cytochrome P450 2C19 (P33261 whole entry): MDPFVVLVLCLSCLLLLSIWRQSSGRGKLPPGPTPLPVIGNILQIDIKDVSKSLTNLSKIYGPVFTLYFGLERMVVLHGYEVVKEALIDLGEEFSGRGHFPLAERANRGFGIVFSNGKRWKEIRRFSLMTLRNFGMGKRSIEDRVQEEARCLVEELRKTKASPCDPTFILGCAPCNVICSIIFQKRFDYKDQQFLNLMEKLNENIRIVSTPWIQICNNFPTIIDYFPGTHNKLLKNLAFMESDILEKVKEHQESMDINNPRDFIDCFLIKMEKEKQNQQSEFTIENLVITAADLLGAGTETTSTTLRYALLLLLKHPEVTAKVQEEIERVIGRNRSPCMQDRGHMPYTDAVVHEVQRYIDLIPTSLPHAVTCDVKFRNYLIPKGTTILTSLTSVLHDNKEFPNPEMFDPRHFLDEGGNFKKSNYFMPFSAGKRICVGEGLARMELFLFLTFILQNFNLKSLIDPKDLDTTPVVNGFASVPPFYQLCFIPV
Sequence of hERG (KCNH2) (Q12809 whole entry): as the sequence (Q12809 whole entry) above
Sequence of Cytochrome P450 2C9 (P11712 whole entry): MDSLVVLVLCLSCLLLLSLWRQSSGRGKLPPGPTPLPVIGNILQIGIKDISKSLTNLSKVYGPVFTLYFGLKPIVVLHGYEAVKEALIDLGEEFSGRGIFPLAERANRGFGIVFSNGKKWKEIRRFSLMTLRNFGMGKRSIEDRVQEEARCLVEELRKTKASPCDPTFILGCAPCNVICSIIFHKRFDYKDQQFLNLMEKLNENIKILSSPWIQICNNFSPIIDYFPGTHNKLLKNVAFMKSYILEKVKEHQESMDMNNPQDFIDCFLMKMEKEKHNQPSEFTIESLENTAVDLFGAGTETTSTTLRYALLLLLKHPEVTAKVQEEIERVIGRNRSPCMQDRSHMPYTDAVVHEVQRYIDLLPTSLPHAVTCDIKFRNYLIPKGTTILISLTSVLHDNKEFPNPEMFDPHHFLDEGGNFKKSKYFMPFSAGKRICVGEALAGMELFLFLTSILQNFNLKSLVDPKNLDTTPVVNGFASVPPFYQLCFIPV
Sequence of Cytochrome P450 2D6 (P10635 whole entry): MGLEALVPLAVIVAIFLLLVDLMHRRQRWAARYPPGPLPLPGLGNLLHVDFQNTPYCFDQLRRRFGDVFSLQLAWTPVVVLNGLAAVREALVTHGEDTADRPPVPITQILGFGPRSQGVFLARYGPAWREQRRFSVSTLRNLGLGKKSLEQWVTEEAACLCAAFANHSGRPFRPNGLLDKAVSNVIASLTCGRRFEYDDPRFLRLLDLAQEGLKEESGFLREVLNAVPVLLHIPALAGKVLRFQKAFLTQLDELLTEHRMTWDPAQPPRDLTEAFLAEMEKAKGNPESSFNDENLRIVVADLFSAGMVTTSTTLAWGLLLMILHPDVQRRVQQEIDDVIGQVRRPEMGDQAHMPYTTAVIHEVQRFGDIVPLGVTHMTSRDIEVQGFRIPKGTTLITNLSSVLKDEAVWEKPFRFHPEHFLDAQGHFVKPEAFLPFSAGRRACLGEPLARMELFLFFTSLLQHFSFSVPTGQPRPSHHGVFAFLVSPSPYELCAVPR

Work on `O=C(C1CCN(c2nccc(C(F)(F)F)n2)CC1)N1CC[C@H](N[C@H]2CC[C@@](O)(c3ccc(-c4ncccn4)cn3)CC2)C1` yielded an IC50 [1] of 5.4 nM and an IC50 [2] of 29 nM.
For `O=C(C1CCN(c2cc(C(F)(F)F)ncn2)CC1)N1CC[C@H](N[C@H]2CC[C@@](O)(c3ccc(-c4ncccn4)cn3)CC2)C1`, the IC50 [1] was 10 nM, the IC50 [2] was 40 nM and the IC50 [3] was greater than 30000 nM.
Work on `N#Cc1ccnc(N2CCC(C(=O)N3CC[C@H](N[C@H]4CC[C@@](O)(c5ccc(-c6ncccn6)cn5)CC4)C3)CC2)c1` yielded an IC50 [1] of 11 nM and an IC50 [2] of 33 nM.
Work on `O=C(N1CC[C@H](N[C@H]2CC[C@@](O)(c3ccc(-c4ncccn4)cn3)CC2)C1)C1(O)CCN(c2cc(C(F)(F)F)ccn2)CC1` yielded an IC50 [1] of 3.3 nM, an IC50 [2] of 33 nM and an IC50 [3] greater than 30000 nM.
Molecule `O=C(NCC(=O)N1CC[C@H](N[C@H]2CC[C@@](O)(c3ccc(-c4ncccn4)cn3)CC2)C1)c1cccc(C(F)(F)F)c1` [PF-4136309] has a t1/2 (Rattus norvegicus [4]) of 2.5 h, a CL (Rattus norvegicus [5]) of 23.5 mL/min/kg and an inhibition at 10 µM (hERG (KCNH2)) of 35%. It also gave an IC50 [6] of 17 nM, a bioavailability [7] of 78% and a half-life [8] of 2.4 h. The inhibition [9] was “inactive”, the half-life [10] was 2.5 h and the Tmax [11] was 1.2 h. The IC50 (Cytochrome P450 2D6) was greater than 30000 nM, the AUC [12] was 35.6 µM·h and the Drug metabolism [13] was “Not Active”. For the same molecule, the Papp [14] was 3.1 ×10⁻⁶ cm/s, the half-life [15] was 1.48 h and the inhibition [16] was “inactive”. It also gave an IC50 [17] of 20000 nM, an IC50 (Cytochrome P450 2C9) greater than 30000 nM and a half-life [18] of 3.2 h. For the same molecule, the clearance [19] was 7.67 mL/min/kg, the inhibition [20] was “inactive” and the IC50 (Cytochrome P450 2C19) was greater than 30000 nM. For the same molecule, the Cmax [21] was 20 µM, the Tmax [22] was 0.25 h and the inhibition [23] was “inactive”. The inhibition [24] was “inactive”, the IC50 [3] was greater than 30000 nM and the IC50 [25] was 2.8 nM. The IC50 (Cytochrome P450 1A2) was greater than 30000 nM, the Drug metabolism [26] was “Not Active” and the Vd [27] was 0.62 L/kg. The Activity [28] was “Not Active”, the AUC (Rattus norvegicus [29]) was 2.723 µM·h and the IC50 [30] was 13 nM. For the same molecule, the IC50 [31] was 16 nM, the F (Rattus norvegicus [32]) was 78% and the fraction unbound [33] was 0.23. It also gave a Cmax [34] of 0.61 µM.
